Assay outcomes (PubChem BioAssay)
Shown are actives, neighbours in structure and some others; about 2.6% of the full set was active somewhere.
TAAR1 agonist: human TAAR1 agonism. CHO RD-HGA16 TAAR1, Fluo-8 calcium fluorescence; vehicle wells 0%, saturating PEA agonist 100%. activation, % at 3 µM. actives 0.99% (n = 360,000). AID 624467;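 active = activation above the mean activation of all test compounds in the run plus 3 SD, cut at about 38% in these data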
Target sequence (Q96RJ0 whole entry, looked up): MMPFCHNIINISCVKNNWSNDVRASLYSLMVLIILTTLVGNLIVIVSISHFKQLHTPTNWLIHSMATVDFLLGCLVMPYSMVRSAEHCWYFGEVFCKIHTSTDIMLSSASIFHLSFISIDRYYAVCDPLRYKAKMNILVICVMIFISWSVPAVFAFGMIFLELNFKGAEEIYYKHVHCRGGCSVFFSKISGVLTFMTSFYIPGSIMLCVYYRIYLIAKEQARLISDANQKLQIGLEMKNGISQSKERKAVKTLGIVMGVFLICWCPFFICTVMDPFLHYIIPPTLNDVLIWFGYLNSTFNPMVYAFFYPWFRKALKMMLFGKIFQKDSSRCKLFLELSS
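Test system: RD-HGA16 (CHO) cells co-expressing Gα16 and hTAAR1 | Doses: Single dose, 3 µM | Schedule: 17-24 h seeding, 75 min 37 °C dye, 30 min RT | Evaluation: % activation from peak over basal fluorescence ratio, DMSO-to-PEA scaled | Technique: Kinetic Fluo-8 calcium fluorescence | Benchmarks: Low control DMSO, high control PEA (EC100)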
VLA-4 inh: inhibition in a human VLA-4 binding assay; P13612; VLA-4 expressing cells, ligand binding flow cytometry; inhibition, % (about 7 µM as worked out from the volumes in the protocol); actives 0.2% (n = 330,000); AID 2557; in the data active = inhibition above about 50%
TAAR1 antagonist: antagonists of human TAAR1; AID 624466; inhibition, % at 3 µM; actives 1.5% (n = 360,000); Q96RJ0; CHO RD-HGA16 TAAR1, Fluo-8 calcium fluorescence, antagonist;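 active = inhibition above a per-plate cutoff, the mean inhibition of test compounds on that plate plus 3 SD, cut at about 49% in these data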
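System: RD-HGA16 CHO cells with stable hTAAR1 and Gα16 | Probe or stimulus: EC80 β-phenethylamine stimulus | Dosing: 3 µM, single point | Times: Dye loading 75 min at 37 °C, then 30 min room temperature | Measured by: Fluo-8 calcium-sensitive fluorescence | Read-out basis: % inhibition of agonist calcium response | Replicates: n of 1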
Platelet DG rel: modulates dense granule release in human platelets. human platelet-rich plasma, SFLLRN dense granule ATP release, luminescence. inhibition, %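 (compounds screened at 7.5 µM in platelet-rich plasma)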. actives 0.22% (n = 300,000);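 active = mean replicate score, as percent of positive control, at or above 50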
Rce1 inhib: blocks yeast Ras-converting enzyme; Q03530; calls only; yeast membranes, quenched prenylated peptide cleavage fluorescence; actives 0.27% (n = 290,000);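 active = fall in fluorescence gain of 50% or more versus controls, with final raw signal at or below 3038400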
Target sequence (Q03530 whole entry, looked up): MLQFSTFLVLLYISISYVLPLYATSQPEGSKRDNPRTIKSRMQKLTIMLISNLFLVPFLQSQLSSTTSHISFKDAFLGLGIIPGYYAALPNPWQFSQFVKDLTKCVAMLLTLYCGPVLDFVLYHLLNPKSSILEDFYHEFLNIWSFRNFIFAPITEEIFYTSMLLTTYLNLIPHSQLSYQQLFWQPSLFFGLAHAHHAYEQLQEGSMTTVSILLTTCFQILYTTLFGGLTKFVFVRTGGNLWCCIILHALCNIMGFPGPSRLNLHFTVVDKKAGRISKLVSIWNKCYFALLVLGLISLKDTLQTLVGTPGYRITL
VLA-4 allo CP: confirmation of allosteric modulators of human VLA-4 integrin; shares compounds with VLA-4 inh; U937 cells, HUTS-21 LIBS mAb binding, flow cytometry; LDV ligand present at threefold Kd; inhibition, % at 6.7 µM; actives 2% (n = 1,300); AID 2813; in the data active = inhibition above about 40%
Large screens that a line does not name were inactive (follow-up assays come after a bar, where shown).

COc1cc(NC(=O)C(c2ccccc2)c2ccccc2)c(C(=O)O)cc1OC	none | VLA-4 allo CP inactive
COc1ccc(CN(C)C(=O)c2ccc(OCC(=O)Nc3cccc(C(F)(F)F)c3)c(OC)c2)c(OC)c1	none
COC(=O)C1=C(C)N(Cc2ccccc2)C(=NCc2cccc(C(F)(F)F)c2)N[C@H]1c1cccc(C(F)(F)F)c1	none (no result: TAAR1 agonist, TAAR1 antagonist, Platelet DG rel, Rce1 inhib)
CCc1cc(C(=O)O)c(NC(=O)C(c2ccccc2)c2ccccc2)s1	VLA-4 inh 90 | VLA-4 allo CP inactive
CC1(C(=O)NS(=O)(=O)c2ccc(Cl)s2)CCN1C(=O)C1CCCCC1 (stereo not drawn)	none (no result: VLA-4 inh, Platelet DG rel, Rce1 inhib)
O=Cc1ccccc1OS(=O)(=O)c1ccccc1	none
CCn1cc(C(=O)NCC2CCCO2)c(=O)c2cc(S(=O)(=O)N(C)C)ccc21 (stereo not drawn)	none
CCCCCCCCC(=O)c1c(OC)oc(C=O)cc1=O	none (no result: VLA-4 inh, Platelet DG rel, Rce1 inhib)
COc1ccc(/C=N/NC(=O)c2cccc(NC(C)=O)c2)c(C(=O)O)c1OC	none | VLA-4 allo CP inactive
COc1ccccc1N1CCN(CCCNc2cc(=O)n(C)c(=O)n2C)CC1	VLA-4 inh 54.8 | VLA-4 allo CP inactive
Cc1ccc(S(=O)(=O)Nc2ncccn2)cc1	none | VLA-4 allo CP inactive
CC(=O)Nc1ccc(S(=O)(=O)Nc2nc3ccccc3nc2Cl)cc1	none | VLA-4 allo CP inactive
CC(C)Cn1c(N)c(C(=O)CSc2nnc(-c3ccco3)n2C)c(=O)n(C)c1=O	VLA-4 inh 53.2 (no result: Platelet DG rel, Rce1 inhib) | VLA-4 allo CP inactive
O=C(/C=C/c1ccccc1)C1=C(O)C(=O)N(CCO)C1c1ccccc1[N+](=O)[O-] (stereo not drawn)	VLA-4 inh 51 | VLA-4 allo CP inactive
CCOC(=O)CSc1ccc2nnc(-c3cccnc3)n2n1	none | VLA-4 allo CP inactive
COc1ccc(C(N)c2csc(Nc3ccc(S(C)(=O)=O)cc3)n2)cc1 (stereo not drawn)	none (no result: VLA-4 inh, Platelet DG rel, Rce1 inhib)
O=C(O)CCCCCN1C(=O)C2CCCCC2C1=O (stereo not drawn)	none
COc1ccc2oc(=O)c(C(=O)NCC3CCCO3)cc2c1 (stereo not drawn)	none
C=CCN1C(=O)c2cccc3c(N4CCCCC4)ccc(c23)C1=O	none
COc1ccc(C)cc1S(=O)(=O)Nc1cccc(C)c1	none | VLA-4 allo CP inactive
COC(=O)c1c(NC(=O)C2c3ccccc3Oc3ccccc32)sc(C)c1C	none | VLA-4 allo CP inactive
CCOC(=O)c1c(NC(=O)C2c3ccccc3Oc3ccccc32)sc(C(C)=O)c1C	none | VLA-4 allo CP inactive
CC(=O)c1ccccc1NS(=O)(=O)c1ccc2c(c1)CC(=O)N2	none (no result: Platelet DG rel, Rce1 inhib) | VLA-4 allo CP inactive
CCOc1cc(Br)c(CC(=O)NC2CCCCCC2)cc1OCC	none
CC1CCCC(C)N1CCCNC(=O)c1ccc2nc(N3CCCCC3)sc2c1 (stereo not drawn)	VLA-4 inh 51 | VLA-4 allo CP inactive
COC(=O)c1ccc(NC(=O)c2cc(-c3ccccn3)nc3ccccc23)cc1	none
Cc1ccc(C)c(NC(=O)Cc2nc(CCl)cs2)c1	none
O=C(Nc1ccc2oc(-c3ccccc3)nc2c1)c1ccc2c(c1)OCCO2	VLA-4 inh 60 (no result: Rce1 inhib) | VLA-4 allo CP inactive
COCC(C)n1c(SC(C)C(=O)NC2CCCCC2C)nc2ccccc2c1=O (stereo not drawn)	none
Cc1ccc2oc(=O)n(CC(=O)N3CCOCC3)c2c1	none | VLA-4 allo CP inactive
O=C(CNC(=O)c1ccc(F)cc1)NCc1ccc(S(=O)(=O)N2CCOCC2)cc1	none (no result: VLA-4 inh, Platelet DG rel, Rce1 inhib)
Cc1ccc(NC(=O)CN2CCc3cc4c(cc3C2)OCCCO4)cc1	VLA-4 inh 55 | VLA-4 allo CP inactive
COc1cc(OC)c(C(=O)OC(C)C(=O)Nc2cccc(C(F)(F)F)c2)cc1OC (stereo not drawn)	none | VLA-4 allo CP inactive
CCOc1ccc2ccccc2c1/C=N/NC(=O)c1cc(C)[nH]n1	none
COC(=O)c1sc(NC(=O)C2c3ccccc3Oc3ccccc32)c(C(=O)OC)c1C	none | VLA-4 allo CP inactive
C1=C[C@H]2CCCN3CC[C@@H]([C@@H]2[C@]32CO2)[C@H]1CCOCc1ccccc1	none (no result: VLA-4 inh, Platelet DG rel, Rce1 inhib)
O=C(c1cc(-c2ccc(Br)cc2)nc2ccccc12)N1CCC1	none
O=C1C2CCCCN2C(=O)N1CCN1CCN(c2ccc([N+](=O)[O-])cc2)CC1 (stereo not drawn)	VLA-4 inh 93 (no result: Rce1 inhib) | VLA-4 allo CP inactive
COc1ccc(N(CC(=O)N2CCc3ccccc32)S(=O)(=O)c2c(C)nn(C)c2C)cc1	none | VLA-4 allo CP inactive
Cc1ccccc1NS(=O)(=O)c1ccc(Cl)cc1	none | VLA-4 allo CP inactive
O=C(NC1CCCC1)c1cccc(NC(=O)c2ccco2)c1	VLA-4 inh 49.7 | VLA-4 allo CP inactive
COc1ccc(S(=O)(=O)N(C)C[C@H]2OCc3cn(nn3)CCCC(=O)N([C@@H](C)CO)C[C@@H]2C)cc1	none (no result: VLA-4 inh, Platelet DG rel, Rce1 inhib)
Nc1ccc(CCNc2ncnc3c2ncn3[C@@H]2O[C@H](CO)[C@@H](O)[C@H]2O)cc1	none | VLA-4 allo CP inactive
COc1ccc(C2CC(=O)C(c3ccc(C)cc3)=CN2Cc2ccccc2)cc1 (stereo not drawn)	none (no result: VLA-4 inh, Platelet DG rel, Rce1 inhib)
O=C(O)CCC(=O)c1ccc2c(c1)OCCO2	none
O=S(=O)(Nc1ncccn1)c1ccc(F)cc1	none | VLA-4 allo CP inactive
CC(OC(=O)CNS(=O)(=O)c1ccc2ccccc2c1)C(=O)N(C)c1ccccc1 (stereo not drawn)	none
COc1cccc(CN(C(=O)Cc2c[nH]c3ccccc23)C(C(=O)NC2CCCCC2)c2ccc(C)o2)c1 (stereo not drawn)	none | VLA-4 allo CP inactive
CC1CCN(c2nc3ccc(C(=O)NCCCN4CCCCC4C)cc3s2)CC1 (stereo not drawn)	none | VLA-4 allo CP inactive
O=S(=O)(Nc1ncccn1)c1ccc(Cl)cc1	none (no result: Rce1 inhib) | VLA-4 allo CP inactive
COc1ccc(NC(=O)Nc2ccc3c(c2)C(=O)N([C@H](C)CO)C[C@H](C)[C@@H](CN(C)C(=O)NC2CCCCC2)O3)cc1	VLA-4 inh 50 (no result: Platelet DG rel, Rce1 inhib) | VLA-4 allo CP inactive
CCOC(=O)C1(Cc2ccc(Cl)cc2)CCN(Cc2nccn2CC)CC1	none
COC(=O)[C@]1(Cc2ccccc2)N[C@H](CN(C)S(=O)(=O)c2ccc(C(F)(F)F)cc2)[C@@H]2C(=O)N(Cc3ccccc3)C(=O)[C@@H]21	none (no result: Platelet DG rel, Rce1 inhib) | VLA-4 allo CP inactive
O=C(Nc1ccccc1Cl)OCc1cncs1	none | VLA-4 allo CP inactive
CCC(C)NC(=O)CC(NS(=O)(=O)c1ccc(Cl)cc1)c1ccco1 (stereo not drawn)	VLA-4 inh 107.6 | VLA-4 allo CP inactive
COc1ccc(NC(=O)C2CCCN(C(=O)Nc3ccc(OC)cc3)C2)cc1 (stereo not drawn)	none
Cc1ccc(NC(=O)c2cc(S(=O)(=O)N3CCc4ccccc43)cn2C)cc1C	none
CCN(C[C@H]1N[C@@](Cc2ccccc2)(C(=O)OC)[C@H]2C(=O)N(Cc3ccccc3)C(=O)[C@@H]12)S(=O)(=O)c1ccc(C(F)(F)F)cc1	none (no result: Platelet DG rel, Rce1 inhib)
CC1(C)OC(=O)C2=C(C[C@@H](CCOCc3ccccc3)O[C@@H]2c2ccc(F)cc2)O1	none (no result: VLA-4 inh, Platelet DG rel, Rce1 inhib)
CC1CCCC(C)N1CCCNC(=O)c1ccc2nc(N3CCOCC3)sc2c1 (stereo not drawn)	none | VLA-4 allo CP inactive
